Results taken from ChEMBL document CHEMBL5257161, “Mycobacterium tuberculosis CitA activity is modulated by cysteine oxidation and pyruvate binding” (RSC Med Chem, 2023).

Assays:
[1] = substrate: O=C(O)CC(=O)C(=O)O; assay: Binding affinity to Mycobacterium tuberculosis wild type CitA expressed in Escherichia coli cells assessed as catalytic constant by Michaelis-Menten analysis
Method in brief: (§1)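 His-tagged CitA (wild type or variant) was expressed in E. coli, purified by cobalt affinity and size exclusion, then dialysed against 20 mM Tris pH 8.0. Activity was measured by DTNB (300 μM) thiol detection of released CoA at 412 nm, with OAA and AcCoA substrates and 10 nM enzyme, in 50 mM Tris pH 8.0 at 25 °C. A no-enzyme control was run. Triplicate runs were fitted to Michaelis–Menten.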

[2] = substrate: O=C(O)CC(=O)C(=O)O; assay: Binding affinity to Mycobacterium tuberculosis wild type CitA expressed in Escherichia coli cells assessed as apparent Km by Michaelis-Menten analysis; method in brief: as §1
[3] = substrate: O=C(O)CC(=O)C(=O)O; assay: Binding affinity to Mycobacterium tuberculosis wild type CitA expressed in Escherichia coli cells assessed as Vmax by Michaelis-Menten analysis; method in brief: as §1
[4] = substrate: O=C(O)CC(=O)C(=O)O; assay: Binding affinity to Mycobacterium tuberculosis wild type CitA expressed in Escherichia coli cells assessed as Kcat/Km by Michaelis-Menten analysis; method in brief: as §1

B1: Putative citrate synthase 2 (Mycobacterium tuberculosis), P9WPD3 (protein)
chain: MTVVPENFVPGLDGVVAFTTEIAEPDKDGGALRYRGVDIEDLVSQRVTFGDVWALLVDGNFGSGLPPAEPFPLPIHSGDVRVDVQAGLAMLAPIWGYAPLLDIDDATARQQLARASVMALSYVAQSARGIYQPAVPQRIIDECSTVTARFMTRWQGEPDPRHIEAIDAYWVSAAEHGMNASTFTARVIASTGADVAAALSGAIGAMSGPLHGGAPARVLPMLDEVERAGDARSVVKGILDRGEKLMGFGHRVYRAEDPRARVLRAAAERLGAPRYEVAVAVEQAALSELRERRPDRAIETNVEFWAAVVLDFARVPANMMPAMFTCGRTAGWCAHILEQKRLGKLVRPSAIYVGPGPRSPESVDGWERVLTTA
Q: Which results are given for B1?
A: kcat [1]: 5.67 s⁻¹; Km [2]: 14.3 µM; Vmax [3]: 3.4 µM/min; kcat/Km [4]: 400000 M⁻¹ s⁻¹
